Assay outcomes: PubChem BioAssay, Sanford-Burnham Center for Chemical Genomics
Scp-1 inhibitor = blocks human Scp-1 phosphatase activity | Q9GZU7 | Recombinant Scp1, phosphopeptide, malachite green phosphate absorbance | inhibition, % at 20 µM | 0.88% of 340,000 active | AID 493091;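 active = inhibition above about 50% at 20 µM, limit read from the data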;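 note: plate controls were DMSO wells with enzyme for no effect and wells lacking enzyme for full effect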
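System: truncated SCP-1 phosphatase (76-261aa); medium: Tris acetate buffer pH 5.5 with MgCl2 and Tween-20; incubation: 45 min room-temperature reaction, 5 min colour, 30 min stabiliser; compound: single 20 µM dose, 1% DMSO; reagent: Phosphorylated 17-residue peptide substrate; read-out: % inhibition at 20 µM; technique: colorimetric free-phosphate detection, absorbance 630 nm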
DNMT1 block = DNMT1 (human) enzyme inhibition; 0.83% of 360,000 active; DNMT1 molecular beacon, Hinp1I cleavage, fluorescence; inhibition (reported as % activation of signal), % at 10 µM; AID 588458; in the data active = inhibition above about 50%
SUMO1-SIM PPI = modulators of human SUMO1-mediated protein-protein interactions | SUMO1 binding to a labelled peptide, TR-FRET, 1 h | P63165 | inhibition, % at 20 µM | 0.33% of 360,000 active; in the data active = inhibition above about 37%
LMPTP block = LMPTP (human) inhibition; P24666; 0.22% of 360,000 active; inhibition, % at 20 µM; AID 651560; recombinant LMPTP-A, OMFP fluorogenic substrate, fluorescence intensity;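 active = compounds that cut the enzyme signal by at least half of the control window in the single-dose screen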;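 note: plate controls were DMSO wells with enzyme plus substrate for no effect and substrate without enzyme for full effect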
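Buffer or medium: Bis-Tris pH 6.0, DTT, detergent; Assay system: LMPTP-A enzyme; Quantity: 0.625 nM enzyme; Detection: endpoint fluorescence intensity; Times: 50 min dark incubation at room temperature; Controls: substrate-only low control, DMSO enzyme-plus-substrate high control; Doses: single 20 µM dose; Read-out: percent inhibition versus substrate-only and uninhibited controls; Reagent: 400 µM OMFP.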
Rpn11 block = blocks the human proteasome subunit Rpn11; O00487; human 26S proteasome, Ub4-pepOG fluorescence polarization; 20S core pre-blocked with epoxomicin; inhibition, % at 20 µM; 0.59% of 360,000 active; AID 588493;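 active = inhibition at 20 µM, scaled to each plate's controls, above about 33%, limit read from the data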
STEP inh = blocks human striatal-enriched tyrosine phosphatase; inhibition, % at 20 µM; recombinant STEP, OMFP fluorogenic substrate, fluorescence; 0.25% of 360,000 active;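 active = inhibition at 20 µM, scaled per plate between control wells, above about 37%, limit read from the data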;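 note: 0% = DMSO with enzyme and substrate and 100% = substrate only without enzyme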
Target sequence (P54829 whole entry, looked up): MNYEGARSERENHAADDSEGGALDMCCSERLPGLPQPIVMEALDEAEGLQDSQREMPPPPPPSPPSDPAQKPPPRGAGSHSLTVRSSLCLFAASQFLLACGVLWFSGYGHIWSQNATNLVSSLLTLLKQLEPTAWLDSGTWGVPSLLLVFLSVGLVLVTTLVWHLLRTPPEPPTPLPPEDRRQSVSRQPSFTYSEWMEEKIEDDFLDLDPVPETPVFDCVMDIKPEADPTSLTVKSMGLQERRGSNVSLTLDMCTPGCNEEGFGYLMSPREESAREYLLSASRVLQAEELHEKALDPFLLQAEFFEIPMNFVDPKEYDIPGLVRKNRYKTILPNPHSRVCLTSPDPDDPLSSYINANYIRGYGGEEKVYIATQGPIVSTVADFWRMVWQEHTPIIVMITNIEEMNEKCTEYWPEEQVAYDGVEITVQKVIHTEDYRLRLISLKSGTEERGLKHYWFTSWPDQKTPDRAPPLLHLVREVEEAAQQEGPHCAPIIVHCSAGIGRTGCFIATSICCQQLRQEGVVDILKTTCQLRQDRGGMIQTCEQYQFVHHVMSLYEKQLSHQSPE
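material = STEP tyrosine phosphatase | reagent = fluorogenic phosphatase substrate OMFP at 25 µM final | doses = single compound dose of 20 µM, 1% DMSO final | schedule = 20 min reaction, room temperature, in the dark | measured by = fluorescence, 480/540 nm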
An asterisk follows results filed as active; . = not tested or not shown. An excerpt weighted towards active compounds, which were near 2.3% of everything screened.

SMILES	Scp-1 inhibitor	DNMT1 block	SUMO1-SIM PPI	LMPTP block	Rpn11 block	STEP inh
Cc1n[nH]c(=S)n(NC(=O)/C=C/C(=O)Nn2c(=S)[nH]nc(C)c2=O)c1=O	21.1	33.8	67.0*	1.5	0.2	5.6
CCc1ccc(N(CC(=O)NC(C)C)C(=O)CCC(=O)Nc2nccs2)cc1	9.2	-0.1	1.4	-1.2	1.8	-1.7
NS(=O)(=O)c1ccc(N/N=C/c2ccccc2Br)cc1	-2.0	-2.6	59.6*	3.6	-3.3	-2.7
Fc1ccc(N2N=C(c3cccs3)CC2c2ccccc2)cc1 (stereo unspecified)	-5.0	0.7	-2.7	3.7	63.1*	0.2
COc1ccc([C@H]2CC(=O)C=C(/C=C/c3ccccc3)C2)cc1OC	-2.3	-2.0	-33.4	1.9	-0.5	1.2
O=C(N/N=C1\C(=O)c2cccc3cccc1c23)c1ccc(O)cc1	23.9	44.1	41.3*	16.9	4.6	10.1
OCCCc1cn(-c2ccccc2)c2ccccc12	-11.6	-6.1	-0.6	1.6	2.2	-2.4
O=C(N/N=C/c1ccoc1)c1cccc([N+](=O)[O-])c1	24.3	21.7	-23.5	1.0	-4.1	9.5
N#CC1(NC(=O)COc2cc(F)ccc2[N+](=O)[O-])CCCCC1	-2.7	1.8	-10.1	-0.7	-2.9	-1.6
Cc1cc2[nH]c3c4ccccc4nc(C)c3c2cc1C	0.5	10.3	18.0	55.1*	-1.1	5.6
CCCCn1nnnc1C(c1cc2ccccc2o1)N1CCN(C(=O)OCC)CC1 (stereo unspecified)	.	.	-0.2	-0.6	.	.
FC(F)(F)c1cccc(Oc2cc(C(F)(F)F)nc(-c3ccccn3)n2)c1	-9.7	1.4	54.4*	1.4	4.6	1.6
CCN(CC)c1ccc(NC(=O)CSc2ccsc2[N+](=O)[O-])c(C)c1	18.9	53.2*	-5.8	1.7	-9.5	4.9
CCC(=O)Nc1nc2c(OC)ccc(OC)c2s1	-4.8	-0.9	2.9	1.1	4.7	0.8
COC(=O)c1ccc(C(=O)Nc2ccc3nc(-c4ccncc4)[nH]c3c2)cc1	-10.0	-2.1	50.5*	-0.1	28.1	1.4
CC(=O)C1=C(O)C(=O)N(c2ccc(C)cc2)C1c1ccccn1 (stereo unspecified)	-5.2	-3.8	-7.6	-1.0	1.0	-2.7
Cc1cccc(NC(=O)CNC(=O)CSc2nnc(C(F)(F)F)n2C)c1C	-3.4	4.2	2.1	-0.8	-0.7	-2.2
CC(=O)NNC(=O)c1csc(-c2csc(C)n2)n1	10.0	-0.1	-4.9	-1.6	-2.3	-1.6
O=C1C=CC(=O)c2c(O)c(N3CCN(CCOCCO)CC3)c(Br)c(O)c21	70.2*	98.3*	109.4*	77.0*	-90.4	86.1*
CC(=O)N1CCN(c2nc(-c3ccco3)c3c(c2C#N)CC(C)(C)SC3)CC1	-11.9	-7.8	8.1	1.0	10.7	2.9
COc1cc(OC)c(OC)cc1CNCc1ccco1	-2.5	1.9	-0.1	-1.2	4.6	-2.7
CCN(CC)c1ccc(C(NC(C)=O)NC(C)=O)cc1	-4.8	0.1	-3.9	-1.4	1.2	0.4
CC[C@@]1(O)C(=O)OCc2c1cc1n(c2=O)Cc2cc3c(N)cccc3nc2-1	56.9*	15.1	-16.5	1.6	-16.0	5.1
CC(C)c1onc(C(=O)N2CCN(C(c3ccccc3)c3ccccc3)CC2)c1[N+](=O)[O-]	21.3	2.6	43.2*	-0.6	5.6	0.8
C#CCOCCOCCOCCNc1nc(N2CCN(C(=O)CCCCCCCCCCNC(=O)[C@H](CCCCN)n3cc(C)nn3)CC2)nc(N2CCN(C(=O)CCCCCCCCCCNC(=O)[C@@H]([C@H](C)CC)n3cc(CCCCCN)nn3)CC2)n1	.	-38.2	50.7*	3.7	66.8*	7.8
CCc1c(-c2ccccc2)nc2sc3c(c2c1N)CCCC3	10.0	0.1	2.4	3.0	1.1	-1.9
O=C1C(=C(I)I)c2ccccc2-c2ccccc21	44.3	114.8*	35.9*	37.3	31.4	11.0
